Laboratory results from ChEMBL document CHEMBL4765236, “Insights into the Antimicrobial Activity and Cytotoxicity of Engineered α-Helical Peptide Amphiphiles” (J Med Chem, 2016).
Calls of active or inactive are those of the source. The calls are words filed in the database; no cut-off is given here.

Legend:
Erythrocyte = assay: Hemolytic activity against human red blood cells assessed as hemoglobin release at 64 uM measured after 1 hr by microplate reader analysis; format: ADME, cell-based
Outline: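 Fresh heparinized human RBCs washed three times in 10 mM PBS pH 7.4 and resuspended to about 1% (v/v) (5.4 × 10^8 cells/mL). Mixed 1:1 with peptide in PBS for 1 h at 37 °C, then centrifuged. Supernatant hemoglobin read at A540. PBS set as 0% and 0.1% Triton X-100 as 100% hemolysis. MHC is the concentration causing 10% hemolysis.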

Listeria monocytogenes [1] = assay: Antibacterial activity against Listeria monocytogenes CICC 21662 assessed as bacterial growth inhibition incubated for 18 to 24 hrs by microtiter broth dilution method; format: functional; conditions: time 18-24 hrs
Outline: (§1)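 Log-phase cells (grown overnight at 37 °C, subcultured in MHB) diluted to 10^5 CFU/mL in MHB and mixed 1:1 with serial peptide dilutions prepared in 0.01% acetic acid/0.2% BSA. Incubated 37 °C for 18-24 h. MIC is the lowest concentration giving no growth by OD492. Reported as the average of 3-5 independent experiments.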

Staphylococcus aureus [2] = assay: Antibacterial activity against methicillin resistant Staphylococcus aureus ATCC 43300 assessed as bacterial growth inhibition incubated for 18 to 24 hrs by microtiter broth dilution method; format: functional; conditions: time 18-24 hrs
Outline: (§2)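 Log-phase bacteria grown at 37 °C in MHB, diluted to 10^5 CFU/mL, mixed 1:1 with serial peptide dilutions (peptide diluted in 0.01% acetic acid, 0.2% BSA); 37 °C for 18-24 h. MIC read by OD492 as lowest concentration giving no growth; mean of 3-5 independent experiments.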

Salmonella enteritidis = assay: Antibacterial activity against Salmonella enteritidis CICC 21527 assessed as bacterial growth inhibition incubated for 18 to 24 hrs by microtiter broth dilution method; format: functional, Salmonella enterica subsp. enterica serovar Enteritidis; conditions: Salmonella enterica, time 18-24 hrs; outline: as §1
Salmonella typhimurium = assay: Antibacterial activity against Salmonella typhimurium CMCC 51005 assessed as bacterial growth inhibition incubated for 18 to 24 hrs by microtiter broth dilution method; format: functional, Salmonella enterica subsp. enterica serovar Typhimurium; conditions: Salmonella enterica, time 18-24 hrs; outline: as §1
RAW264.7 = assay: Cytotoxicity against mouse RAW264.7 cells assessed as increase in cell viability at 64 uM incubated for 24 hrs by MTT assay relative to control; format: cell-based; conditions: raw264.7, 24 h
Outline: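 RAW264.7 macrophages were grown in DMEM with 10% FBS, 2 mM glutamine and penicillin/streptomycin at 37 °C in 5% CO2. Cells seeded at 1.0-2.0 × 10^4 per well and treated with peptide (final 0.25-64 µM) for 24 h at 37 °C. MTT at 0.5 mg/mL added for 4 h, formazan dissolved in DMSO, read at 570 nm.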

[3] = system: Salmonella enterica subsp. enterica serovar Paratyphi B; assay: Antibacterial activity against Salmonella paratyphi B CICC 21495 assessed as bacterial growth inhibition incubated for 18 to 24 hrs by microtiter broth dilution method; format: functional; conditions: time 18-24 hrs; outline: as §2
Salmonella paratyphi = assay: Antibacterial activity against Salmonella paratyphi C CICC 21512 assessed as bacterial growth inhibition incubated for 18 to 24 hrs by microtiter broth dilution method; format: functional; conditions: Salmonella enterica, time 18-24 hrs; outline: as §2
Staphylococcus aureus [4] = assay: Antibacterial activity against Staphylococcus aureus GIM 1.160 assessed as bacterial growth inhibition incubated for 18 to 24 hrs by microtiter broth dilution method; format: functional; conditions: time 18-24 hrs; outline: as §1
Staphylococcus aureus [5] = assay: Antibacterial activity against Staphylococcus aureus ATCC 29213 assessed as bacterial growth inhibition incubated for 18 to 24 hrs in presence of 4.5 mM KCl by microtiter broth dilution method (reference value: 0.43 to > 71.5 uM); format: functional; conditions: time 18-24 hrs
Escherichia coli [6] = assay: Antibacterial activity against Escherichia coli ATCC 25922 assessed as bacterial growth inhibition incubated for 18 to 24 hrs by microtiter broth dilution method; format: functional; conditions: time 18-24 hrs; outline: as §1
Micrococcus luteus = assay: Antibacterial activity against Micrococcus luteus CMCC 28001 assessed as bacterial growth inhibition incubated for 18 to 24 hrs by microtiter broth dilution method; format: functional; conditions: time 18-24 hrs; outline: as §1
Listeria monocytogenes [7] = assay: Antibacterial activity against Listeria monocytogenes CICC 21633 assessed as bacterial growth inhibition incubated for 18 to 24 hrs by microtiter broth dilution method; format: functional; conditions: time 18-24 hrs; outline: as §1
Escherichia coli [8] = assay: Antibacterial activity against Escherichia coli O157:H7 CICC 21530 assessed as bacterial growth inhibition incubated for 18 to 24 hrs in presence of 6 mM NH4Cl by microtiter broth dilution method (reference value: 0.85 to > 71.5 uM); format: functional; conditions: time 18-24 hrs
Escherichia coli [9] = assay: Bactericidal activity against Escherichia coli O157:H7 CICC 21530 assessed as bacterial killing at 1 times MIC by time kill assay; format: functional, organism-based; conditions: time 1085.0 min, TDE = time-dependent effect
Escherichia coli [10] = assay: Antibacterial activity against Escherichia coli O157:H7 CICC 21530 assessed as bacterial growth inhibition incubated for 18 to 24 hrs in presence of 150 mM NaCl by microtiter broth dilution method (reference value: 0.85 to > 71.5 uM); format: functional; conditions: time 18-24 hrs
HepG2 = assay: Cytotoxicity against human HepG2 cells assessed as reduction in cell viability incubated for 24 hrs by MTT assay; format: functional, cell-based
Outline: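 HepG2 survival measured by MTT assay over a peptide range of 0.25-64 µM.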

Escherichia coli [11] = assay: Antibacterial activity against Escherichia coli O157:H7 CICC 21530 assessed as bacterial growth inhibition incubated for 18 to 24 hrs in presence of 4.5 mM KCl by microtiter broth dilution method (reference value: 0.85 to > 71.5 uM); format: functional; conditions: time 18-24 hrs
Staphylococcus aureus [12] = assay: Antibacterial activity against Staphylococcus aureus ATCC 29213 assessed as bacterial growth inhibition incubated for 18 to 24 hrs in presence of 1 mM MgCl2 by microtiter broth dilution method (reference value: 0.43 to > 71.5 uM); format: functional; conditions: time 18-24 hrs
Staphylococcus aureus [13] = assay: Antibacterial activity against Staphylococcus aureus ATCC 29213 assessed as bacterial growth inhibition incubated for 18 to 24 hrs in presence of […] by microtiter broth dilution method (reference value: 0.43 to > 71.5 uM); format: functional; conditions: time 18-24 hrs
Cell membrane [14] = assay: Induction of inner membrane permeabilization in Escherichia coli O157:H7 CICC 21530 assessed as cytoplasmic beta-galactosidase release at 1 times MIC using ONPG as substrate by […]; format: subcellular
Candida albicans = assay: Antifungal activity against Candida albicans ATCC 10231 assessed as fungal growth inhibition incubated for 18 to 24 hrs by microtiter broth dilution method; format: functional; conditions: time 18-24 hrs; outline: as §1
Cell membrane [15] = assay: Induction of cell membrane depolarization in Escherichia coli O157:H7 CICC 21530 assessed as increase in fluorescence intensity at 0.5 to 2 times MIC preincubated for 90 mins followed by KCl addition and measured after 15 to 30 mins by DiSC3-5 staining based fluorescence spectroscopic technique; format: subcellular; conditions: time 105-120 min
Escherichia coli [16] = assay: Antibacterial activity against Escherichia coli O157:H7 CICC 21530 assessed as bacterial growth inhibition incubated for 18 to 24 hrs in presence of 1 mM MgCl2 by microtiter broth dilution method (reference value: 0.85 to > 71.5 uM); format: functional; conditions: time 18-24 hrs
Staphylococcus aureus [17] = assay: Antibacterial activity against Staphylococcus aureus ATCC 29213 assessed as bacterial growth inhibition incubated for 18 to 24 hrs in presence of 6 mM NH4Cl by microtiter broth dilution method (reference value: 0.43 to > 71.5 uM); format: functional; conditions: time 18-24 hrs
Escherichia coli [18] = assay: Antibacterial activity against Escherichia coli O157:H7 CICC 21530 assessed as bacterial growth inhibition incubated for 18 to 24 hrs by microtiter broth dilution method; format: functional; conditions: time 18-24 hrs; outline: as §2

H-WLRAFRRLVRRLARLLRR-NH2
Activity (Erythrocyte): Non-Toxic
MIC (Listeria monocytogenes [1]): 3.32 µM
MIC (Staphylococcus aureus [2]): 3.32 µM
MIC (Salmonella enteritidis): > 53.2 µM
MIC (Salmonella typhimurium): > 53.2 µM
Activity (RAW264.7): 48.25%
MIC [3]: 3.32 µM
MIC (Salmonella paratyphi): 6.65 µM
MIC (Staphylococcus aureus [4]): 1.66 µM
MIC (Staphylococcus aureus [5]): 1.66 µM
MIC (Escherichia coli [6]): 13.3 µM
MIC (Micrococcus luteus): 13.3 µM
MIC (Listeria monocytogenes [7]): 3.32 µM
MIC (Escherichia coli [8]): > 53.2 µM
Activity (Escherichia coli [9]): Tde
MIC (Escherichia coli [10]): > 53.2 µM
Activity (HepG2): Dose-dependent effect
MIC (Escherichia coli [11]): 1.66 µM
MIC (Staphylococcus aureus [12]): 0.83 µM
MIC (Staphylococcus aureus [13]): > 53.2 µM
Activity (Cell membrane [14]): inactive
MIC (Candida albicans): 26.6 µM
Activity (Cell membrane [15]): Active
MIC (Escherichia coli [16]): > 53.2 µM
MIC (Staphylococcus aureus [17]): 1.66 µM
MIC (Escherichia coli [18]): 3.32 µM

H-WGRAFSRGVRRLARGGRG-NH2
Activity (Erythrocyte): Non-Toxic
MIC (Listeria monocytogenes [1]): 15.9 µM
MIC (Staphylococcus aureus [2]): > 63.5 µM
MIC (Salmonella enteritidis): > 63.5 µM
MIC (Salmonella typhimurium): > 63.5 µM
Activity (RAW264.7): 85.48%
MIC [3]: 15.9 µM
MIC (Salmonella paratyphi): 15.9 µM
MIC (Staphylococcus aureus [4]): 15.9 µM
MIC (Staphylococcus aureus [5]): > 63.5 µM
MIC (Escherichia coli [6]): 31.8 µM
MIC (Micrococcus luteus): > 63.5 µM
MIC (Listeria monocytogenes [7]): 31.8 µM
MIC (Escherichia coli [8]): 7.94 µM
Activity (Escherichia coli [9]): Tde
MIC (Escherichia coli [10]): 15.9 µM
Activity (HepG2): Dose-dependent effect
MIC (Escherichia coli [11]): 3.97 µM
MIC (Staphylococcus aureus [12]): > 63.5 µM
MIC (Staphylococcus aureus [13]): > 63.5 µM
Activity (Cell membrane [14]): inactive
MIC (Candida albicans): > 63.5 µM
Activity (Cell membrane [15]): Active
MIC (Escherichia coli [16]): 7.94 µM
MIC (Staphylococcus aureus [17]): > 63.5 µM
MIC (Escherichia coli [18]): 7.94 µM

H-WGRAFRRGVRRLARGGRR-NH2
Activity (Erythrocyte): Non-Toxic
MIC (Listeria monocytogenes [1]): 7.33 µM
MIC (Staphylococcus aureus [2]): 14.7 µM
MIC (Salmonella enteritidis): > 58.6 µM
MIC (Salmonella typhimurium): > 58.6 µM
Activity (RAW264.7): 74.8%
MIC [3]: 3.67 µM
MIC (Salmonella paratyphi): 7.33 µM
MIC (Staphylococcus aureus [4]): 7.33 µM
MIC (Staphylococcus aureus [5]): 7.33 µM
MIC (Escherichia coli [6]): 14.7 µM
MIC (Micrococcus luteus): 7.33 µM
MIC (Listeria monocytogenes [7]): 7.33 µM
MIC (Escherichia coli [8]): 3.67 µM
Activity (Escherichia coli [9]): Tde
MIC (Escherichia coli [10]): 14.7 µM
Activity (HepG2): Dose-dependent effect
MIC (Escherichia coli [11]): 3.67 µM
MIC (Staphylococcus aureus [12]): 3.67 µM
MIC (Staphylococcus aureus [13]): > 58.6 µM
Activity (Cell membrane [14]): inactive
MIC (Candida albicans): 29.3 µM
Activity (Cell membrane [15]): Active
MIC (Escherichia coli [16]): 3.67 µM
MIC (Staphylococcus aureus [17]): 7.33 µM
MIC (Escherichia coli [18]): 3.67 µM

H-WGRAFSAGVHRLARGGRG-NH2
Activity (Erythrocyte): Non-Toxic
MIC (Listeria monocytogenes [1]): 33.5 µM
MIC (Staphylococcus aureus [2]): > 67 µM
MIC (Salmonella enteritidis): > 67 µM
MIC (Salmonella typhimurium): > 67 µM
Activity (RAW264.7): 87.22%
MIC [3]: > 67 µM
MIC (Salmonella paratyphi): > 67 µM
MIC (Staphylococcus aureus [4]): > 67 µM
MIC (Staphylococcus aureus [5]): > 67 µM
MIC (Escherichia coli [6]): > 67 µM
MIC (Micrococcus luteus): > 67 µM
MIC (Listeria monocytogenes [7]): 67 µM
MIC (Escherichia coli [8]): 8.35 µM
Activity (Escherichia coli [9]): Tde
MIC (Escherichia coli [10]): > 67 µM
Activity (HepG2): Dose-dependent effect
MIC (Escherichia coli [11]): 4.19 µM
MIC (Staphylococcus aureus [12]): > 67 µM
MIC (Staphylococcus aureus [13]): > 67 µM
Activity (Cell membrane [14]): inactive
MIC (Candida albicans): > 67 µM
Activity (Cell membrane [15]): Active
MIC (Escherichia coli [16]): 67 µM
MIC (Staphylococcus aureus [17]): > 67 µM
MIC (Escherichia coli [18]): 16.8 µM
